Source: ChEMBL document CHEMBL4346663, “N-Cinnamoylanthranilates as human TRPA1 modulators: Structure-activity relationships and channel binding sites” (Eur J Med Chem, 2019)
Activity calls are given as the source filed them. No cut-off for these calls is given here.

What was measured:
[1] = tested on: Transient receptor potential cation channel subfamily A member 1 (Homo sapiens), O75762 [F944A]; experiment: Agonist activity at human TRPA1 Phe944Ala mutant expressed in HEK293 cells assessed as Ca2+ influx at 10 uM by fluorescence assay; type: cell-based
Summary of the method: (§1)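 HEK293 cells stably expressing hTRPA1 point mutants (C621A, F909A or F944A), single-cell cloned under G418 selection. Cells plated on poly-D-lysine for 48 h, loaded with Fluo-4AM 2 µM for 45 min at room temperature. FlexStation read (ex 485/em 538 nm): 20 s baseline, compound added, calcimycin added at 180 s. Response expressed as % calcimycin from ΔRFU, vehicle-subtracted, and compared with wild-type hTRPA1 cells.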

[2] = molecular target: T1, Transient receptor potential cation channel subfamily A member 1 (Homo sapiens, UniProt O75762); experiment: Agonist activity at human TRPA1 in WI38 cells assessed as increase in calcium influx by Fluo-4-AM dye based fluorescence assay; type: cell-based
[3] = tested on: Transient receptor potential cation channel subfamily A member 1 (Homo sapiens), O75762 [F909A]; experiment: Agonist activity at human TRPA1 Phe909Ala mutant expressed in HEK293 cells assessed as Ca2+ influx at 10 uM by fluorescence assay; type: cell-based; summary of the method: as §1
[4] = molecular target: T1, Transient receptor potential cation channel subfamily A member 1; experiment: Agonist activity at human TRPA1 expressed in HEK293 cells assessed as increase in calcium influx by Fluo-4-AM dye based fluorescence assay; type: cell-based
Summary of the method: (§2)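 Stably transfected hTRPA1- or hTRPM8-HEK293 cells on poly-D-lysine plates for 48 h, loaded with Fluo-4AM (2 µM, 45 min, dark, room temperature), in isotonic HEPES buffer pH 7.4. FlexStation 240 s run: 20 s baseline, compound added, calcimycin added at 180 s. ΔRFU expressed as % calcimycin, DMSO-subtracted. Screening N = 3. Dose-response curves fitted for logEC50 (N = 3 in duplicate or triplicate).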

[5] = tested on: Transient receptor potential cation channel subfamily A member 1 (Homo sapiens), O75762 [F909A]; experiment: Agonist activity at human TRPA1 Phe909Ala mutant expressed in HEK293 cells assessed as Ca2+ influx at 30 uM by fluorescence assay; type: cell-based; summary of the method: as §1
[6] = molecular target: T1, Transient receptor potential cation channel subfamily A member 1; experiment: Agonist activity at human TRPA1 expressed in HEK293 cells assessed as increase in calcium influx at 30 uM by Fluo-4-AM dye based fluorescence assay relative to calcimycin; type: cell-based; summary of the method: as §2
[7] = molecular target: T2, Transient receptor potential cation channel subfamily M member 8 (Homo sapiens, UniProt Q7Z2W7); experiment: Antagonist activity at human TRPM8 expressed in HEK293 cells assessed as inhibition in WS5-induced increase in calcium influx incubated for 10 mins prior to WS5 challenge by Fluo-4-AM dye based fluorescence assay; type: cell-based
Summary of the method: (§3)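 hTRPM8-HEK293 cells loaded with Fluo-4AM (2 µM, 45 min). Test compound pre-incubated 10 min before WS5 standard agonist. FlexStation fluorescence at 485/538 nm. ΔRFU given as % of WS5 response after DMSO vehicle subtraction. N = 3. IC50 from dose-response curves.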
Target sequence in this assay (Q7Z2W7 whole entry): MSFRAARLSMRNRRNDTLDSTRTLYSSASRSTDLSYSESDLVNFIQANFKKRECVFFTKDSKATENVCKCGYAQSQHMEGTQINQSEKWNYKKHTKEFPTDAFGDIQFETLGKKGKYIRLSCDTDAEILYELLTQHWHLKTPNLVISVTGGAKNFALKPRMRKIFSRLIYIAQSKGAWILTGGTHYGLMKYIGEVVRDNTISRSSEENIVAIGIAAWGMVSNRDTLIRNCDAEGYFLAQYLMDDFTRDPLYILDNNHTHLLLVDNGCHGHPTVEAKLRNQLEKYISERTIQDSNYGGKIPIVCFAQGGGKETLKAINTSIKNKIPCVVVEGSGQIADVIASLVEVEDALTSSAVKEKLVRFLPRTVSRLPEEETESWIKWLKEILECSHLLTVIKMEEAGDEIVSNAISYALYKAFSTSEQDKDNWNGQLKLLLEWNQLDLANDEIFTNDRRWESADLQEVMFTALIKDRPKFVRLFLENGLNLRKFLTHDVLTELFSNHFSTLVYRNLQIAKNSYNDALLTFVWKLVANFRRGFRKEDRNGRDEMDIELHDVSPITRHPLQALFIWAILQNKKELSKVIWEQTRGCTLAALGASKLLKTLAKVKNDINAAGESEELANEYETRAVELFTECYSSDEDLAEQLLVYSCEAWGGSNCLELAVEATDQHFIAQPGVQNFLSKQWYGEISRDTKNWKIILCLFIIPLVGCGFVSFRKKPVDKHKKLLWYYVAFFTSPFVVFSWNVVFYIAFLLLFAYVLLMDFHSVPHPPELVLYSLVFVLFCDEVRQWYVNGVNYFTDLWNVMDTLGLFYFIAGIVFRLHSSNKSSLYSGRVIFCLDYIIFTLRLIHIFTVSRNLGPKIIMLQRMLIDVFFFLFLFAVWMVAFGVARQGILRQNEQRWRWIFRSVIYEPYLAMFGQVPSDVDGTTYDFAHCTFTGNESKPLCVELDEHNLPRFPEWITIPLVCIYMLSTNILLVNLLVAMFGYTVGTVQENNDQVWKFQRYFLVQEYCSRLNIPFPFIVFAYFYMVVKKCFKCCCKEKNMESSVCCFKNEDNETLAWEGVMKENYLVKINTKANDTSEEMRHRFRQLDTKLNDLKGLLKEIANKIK

[8] = molecular target: T2, Transient receptor potential cation channel subfamily M member 8; experiment: Antagonist activity at human TRPM8 expressed in HEK293 cells assessed as increase in calcium influx at 100 uM incubated for 10 mins prior to WS5 challenge by Fluo-4-AM dye based fluorescence assay relative to WS5; type: cell-based; parameters: scale not given: the % may be the effect or the level left; summary of the method: as §3
Target sequence in this assay (Q7Z2W7 whole entry, looked up): as the sequence (Q7Z2W7 whole entry) above

[9] = molecular target: T1, Transient receptor potential cation channel subfamily A member 1; experiment: Antagonist activity at human TRPA1 expressed in HEK293 cells assessed as inhibition of CA-induced increase in calcium influx incubated for 10 mins prior to CA addition by Fluo-4-AM dye based fluorescence assayy; type: cell-based
[10] = molecular target: T1, Transient receptor potential cation channel subfamily A member 1; experiment: Antagonist activity at human TRPA1 expressed in HEK293 cells assessed as increase in calcium influx at 100 uM incubated for 10 mins prior to CA addition by Fluo-4-AM dye based fluorescence assay relative to CA; type: cell-based; parameters: scale not given: the % may be the effect or the level left
Summary of the method: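 hTRPA1-HEK293 cells loaded with Fluo-4AM (2 µM). Compound pre-incubated 10 min, then cinnamaldehyde standard agonist added. FlexStation read, ex 485/em 538 nm. ΔRFU normalized to the CA response set at 100 % after DMSO vehicle subtraction. N = 3. logIC50 taken from dose-response fits.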

[11] = molecular target: T2, Transient receptor potential cation channel subfamily M member 8; experiment: Agonist activity at human TRPM8 expressed in HEK293 cells assessed as increase in calcium influx at 30 uM by Fluo-4-AM dye based fluorescence assay relative to calcimycin; type: cell-based; summary of the method: as §2
Target sequence in this assay (Q7Z2W7 whole entry, looked up): as the sequence (Q7Z2W7 whole entry) above

[12] = molecular target: T1, Transient receptor potential cation channel subfamily A member 1; experiment: Reversible desensitizing activity at human TRPA1 expressed in HEK293 cells assessed as CA-induced increase in Ca2+ influx upto 10 uM pretreated with compound followed by drug wash-out and CA challenge by Fluo-4-AM dye based fluorescence assay; type: cell-based
Summary of the method: (§4)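 hTRPA1-HEK293 cells loaded with Fluo-4AM were pre-incubated with compound, then washed and resuspended in fresh assay buffer. The response to cinnamaldehyde (30 µM) was then measured by FlexStation calcium fluorescence.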

[13] = molecular target: T1, Transient receptor potential cation channel subfamily A member 1; experiment: Irreversible desensitizing activity at human TRPA1 expressed in HEK293 cells assessed as CA-induced increase in Ca2+ influx at >30 uM pretreated with compound followed by drug wash-out and CA challenge by Fluo-4-AM dye based fluorescence assay; type: cell-based; summary of the method: as §4
[14] = molecular target: T2, Transient receptor potential cation channel subfamily M member 8; experiment: Agonist activity at human TRPM8 expressed in HEK293 cells assessed as increase in calcium influx at 100 uM by Fluo-4-AM dye based fluorescence assay relative to calcimycin; type: cell-based; summary of the method: as §2
Target sequence in this assay (Q7Z2W7 whole entry, looked up): as the sequence (Q7Z2W7 whole entry) above

[15] = Dissociation constant, pKa of the compound at pH 7.4; type: physicochemical
[16] = molecular target: T1, Transient receptor potential cation channel subfamily A member 1; experiment: Modulating activity at human TRPA1 expressed in HEK293 cells assessed as desensitization of CA-induced increase in Ca2+ influx at 10 uM measured within 10 mins by Fluo-4-AM dye based fluorescence assay; type: cell-based
Summary of the method: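 hTRPA1-HEK293 cells with Fluo-4AM. Real-time fluorescence recorded for 10 min after compound addition (10 µM), followed by challenge with cinnamaldehyde (30 µM) to assess desensitization of the agonist response.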

[17] = molecular target: T2, Transient receptor potential cation channel subfamily M member 8; experiment: Antagonist activity at human TRPM8 expressed in HEK293 cells assessed as increase in calcium influx at 30 uM incubated for 10 mins prior to WS5 challenge by Fluo-4-AM dye based fluorescence assay relative to WS5; type: cell-based; parameters: scale not given: the % may be the effect or the level left; summary of the method: as §3
Target sequence in this assay (Q7Z2W7 whole entry, looked up): as the sequence (Q7Z2W7 whole entry) above

[18] = tested on: Transient receptor potential cation channel subfamily A member 1 (Homo sapiens), O75762 [F944A]; experiment: Agonist activity at human TRPA1 Phe944Ala mutant expressed in HEK293 cells assessed as Ca2+ influx at 30 uM by fluorescence assay; type: cell-based; summary of the method: as §1
[19] = molecular target: T2, Transient receptor potential cation channel subfamily M member 8; experiment: Agonist activity at human TRPM8 expressed in HEK293 cells assessed as increase in calcium influx at 3 uM by Fluo-4-AM dye based fluorescence assay relative to calcimycin; type: cell-based; summary of the method: as §2
Target sequence in this assay (Q7Z2W7 whole entry, looked up): as the sequence (Q7Z2W7 whole entry) above

[20] = molecular target: T1, Transient receptor potential cation channel subfamily A member 1; experiment: Antagonist activity at human TRPA1 expressed in HEK293 cells assessed as increase in calcium influx at 3 uM incubated for 10 mins prior to CA challenge by Fluo-4-AM dye based fluorescence assay […]; type: cell-based
[21] = organism: Cavia porcellus; experiment: Agonist activity at TRPA1 in Dunkin-Hartley guinea pig vagus nerve assessed as activation of vagus nerve by measuring depolarization at 100 uM […]
Summary of the method: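 Isolated vagus nerves from male Dunkin-Hartley guinea pigs (300-400 g, eight animals). Compound DMSO stocks diluted 1000× in Krebs-Henseleit buffer. Viability checked with capsaicin (1 µM) at the start and acrolein (300 µM) at the end. Single non-cumulative concentrations applied for 2 min each, with KH wash to baseline between them. DMSO vehicle run alike. Depolarization recorded in mV.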

[22] = organism: Cavia porcellus; experiment: Antagonist activity at TRPA1 in Dunkin-Hartley guinea pig vagus nerve assessed as inhibition of ACR-stimulated vagus nerve by measuring depolarization at 100 uM incubated for 10 mins followed by ACR stimulation for 140 secs […]
Summary of the method: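 Guinea pig vagus nerve (male Dunkin-Hartley) in Krebs-Henseleit buffer; compound from DMSO stock diluted 1000×. Two control acrolein (300 µM, 2 min) responses, each washed to baseline. Then 10 min compound pretreatment and re-stimulation with acrolein 300 µM for 2 min 20 s. After washout, a recovery acrolein response was taken. Depolarization recorded in mV.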

Chain of Transient receptor potential cation channel subfamily A member 1 (Homo sapiens), O75762 [F944A] (O75762 whole entry F944A): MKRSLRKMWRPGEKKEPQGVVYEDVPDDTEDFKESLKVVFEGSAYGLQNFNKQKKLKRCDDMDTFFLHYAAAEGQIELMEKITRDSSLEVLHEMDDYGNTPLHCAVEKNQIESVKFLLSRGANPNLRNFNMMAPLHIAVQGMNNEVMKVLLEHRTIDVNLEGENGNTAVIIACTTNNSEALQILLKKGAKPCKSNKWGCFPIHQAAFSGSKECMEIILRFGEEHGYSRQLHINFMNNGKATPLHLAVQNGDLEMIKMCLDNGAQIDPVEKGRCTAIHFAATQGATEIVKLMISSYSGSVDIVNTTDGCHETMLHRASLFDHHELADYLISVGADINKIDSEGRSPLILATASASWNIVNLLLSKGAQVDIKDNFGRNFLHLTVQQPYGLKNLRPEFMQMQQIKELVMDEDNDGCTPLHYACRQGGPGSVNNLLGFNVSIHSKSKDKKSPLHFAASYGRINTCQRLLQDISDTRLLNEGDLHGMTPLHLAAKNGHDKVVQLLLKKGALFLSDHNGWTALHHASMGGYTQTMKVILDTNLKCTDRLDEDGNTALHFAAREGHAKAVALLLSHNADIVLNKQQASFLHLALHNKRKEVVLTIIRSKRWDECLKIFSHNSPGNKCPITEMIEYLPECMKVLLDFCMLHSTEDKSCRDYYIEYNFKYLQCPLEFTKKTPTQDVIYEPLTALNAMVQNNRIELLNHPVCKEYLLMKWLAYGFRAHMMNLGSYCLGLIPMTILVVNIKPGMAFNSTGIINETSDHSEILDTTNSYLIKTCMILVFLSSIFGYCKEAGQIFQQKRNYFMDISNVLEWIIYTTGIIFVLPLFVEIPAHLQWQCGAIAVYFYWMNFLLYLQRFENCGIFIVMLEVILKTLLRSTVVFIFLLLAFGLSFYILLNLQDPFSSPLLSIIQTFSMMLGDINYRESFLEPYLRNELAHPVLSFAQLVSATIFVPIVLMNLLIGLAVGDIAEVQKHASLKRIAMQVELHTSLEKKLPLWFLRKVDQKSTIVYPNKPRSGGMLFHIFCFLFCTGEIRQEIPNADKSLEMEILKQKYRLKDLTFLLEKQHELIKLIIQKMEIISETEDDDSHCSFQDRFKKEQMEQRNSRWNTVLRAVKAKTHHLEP
T1 sequence (O75762 whole entry): as the sequence (O75762 whole entry F944A) above, with A944F counted along it
Chain of Transient receptor potential cation channel subfamily A member 1 (Homo sapiens), O75762 [F909A] (O75762 whole entry F909A): as the sequence (O75762 whole entry F944A) above, with F909A, A944F counted along it

## O=C(O)c1ccccc1Nc1cccc(C(F)(F)F)c1 [FLUFENAMIC ACID]
[1]
  Activity: inactive
[2]
  EC50: 24 µM
[3]
  Activity: Active
[4]; read-out: EC50
  EC50: 7 to 57 µM
[4]; read-out: pEC50 (converted)
  EC50: 6.92 µM

## O=C(O)Cc1ccccc1Nc1c(Cl)cccc1Cl [DICLOFENAC]
[2]
  EC50: 210 µM
[4]; read-out: EC50
  EC50: 56 µM
[4]; read-out: pEC50 (converted)
  EC50: 63.1 µM
[5]
  Activity: Active

## O=C(/C=C/c1ccc(Br)cc1)Nc1ccccc1C(=O)O
[6]
  Activity: 60%
[7]
  IC50: 59 µM
[8]
  Activity: 35%
[9]
  IC50: 9 µM
[10]
  Activity: 6%
[11]
  Activity: inactive
[4]; read-out: EC50
  EC50: 12 µM
[12]
  Activity: Active
[13]
  Activity: Active
[14]
  Activity: inactive
[15]
  pKa: 3.4
[16]
  Activity: Active

## COC(=O)c1ccccc1NC(=O)CCOc1ccccc1
[17]
  Activity: 12%
[6]
  Activity: 45%
[18]
  Activity: inactive
[19]
  Activity: inactive
[20]
  Activity: inactive
[15]
  pKa: 11.9
[5]
  Activity: Active

## O=C(/C=C/c1ccc(Cl)cc1)Nc1ccccc1C(=O)O
[6]
  Activity: 62%
[8]
  Activity: 40%
[9]
  IC50: 4 µM
[10]
  Activity: 7%
[11]
  Activity: inactive
[21]
  Activity: Active
[4]; read-out: EC50
  EC50: 10 µM
[12]
  Activity: Active
[13]
  Activity: Active
[14]
  Activity: inactive
[15]
  pKa: 3.4
[16]
  Activity: Active

## Cc1cccc(Nc2ccccc2C(=O)O)c1C [MEFENAMIC ACID]
[2]
  EC50: 61 µM
[4]; read-out: EC50
  EC50: 16 µM
[5]
  Activity: Active

## O=C(/C=C/c1ccc(C(F)(F)F)cc1)Nc1ccccc1C(=O)O
[6]
  Activity: 51%
[1]
  Activity: inactive
[7]
  IC50: 34 µM
[18]
  Activity: Active
[8]
  Activity: 17%
[10]
  Activity: 28%
[11]
  Activity: inactive
[21]
  Activity: Active
[3]
  Activity: Active
[4]; read-out: EC50
  EC50: 27 µM
[22]
  inhibition: inactive
[14]
  Activity: inactive
[15]
  pKa: 3.4
[5]
  Activity: Active
